Assay results: ChEMBL document CHEMBL1142216, “Clinical prediction tool to identify patients with Pseudomonas aeruginosa respiratory tract infections at greatest risk for multidrug resistance” (2007)

Columns and labels:
Assay type in all cases: functional
Pseudomonas aeruginosa [1] = test: Antibiotic susceptibility by resistance against Pseudomonas aeruginosa from samples collected from patients
Summary of the method: (§1)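 Clinical P. aeruginosa respiratory isolates from hospitalized patients. Susceptibility testing was done by the hospital microbiology laboratory using Kirby-Bauer disk diffusion and interpreted by Clinical and Laboratory Standards Institute guidelines. Laboratory-reported susceptibilities and MICs were abstracted retrospectively. Isolates were grouped overall and by resistance to at least four drug classes (MDR versus non-MDR).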

Pseudomonas aeruginosa [2] = test: Antibiotic susceptibility by resistance against MDR Pseudomonas aeruginosa from samples collected from patients; summary of the method: as §1
Pseudomonas aeruginosa [3] = test: Antibiotic susceptibility by resistance against non-MDR Pseudomonas aeruginosa from samples collected from patients; summary of the method: as §1

SMILES	Activity (Pseudomonas aeruginosa [1])	Activity (Pseudomonas aeruginosa [2])	Activity (Pseudomonas aeruginosa [3])
NCC[C@H](O)C(=O)N[C@@H]1C[C@H](N)[C@@H](O[C@H]2O[C@H](CN)[C@@H](O)[C@H](O)[C@H]2O)[C@H](O)[C@H]1O[C@H]1O[C@H](CO)[C@@H](O)[C@H](N)[C@H]1O [AMIKACIN]	90.9%	82%	95.6%
C[C@H]1[C@H](NC(=O)/C(=N\OC(C)(C)C(=O)O)c2csc(N)n2)C(=O)N1S(=O)(=O)O [AZTREONAM]	58.1%	18.9%	79%
C[C@@H](O)[C@H]1C(=O)N2C(C(=O)O)=C(S[C@@H]3CN[C@H](C(=O)N(C)C)C3)[C@H](C)[C@H]12 [MEROPENEM]	56.1%	17.2%	76.9%
NC[C@H]1O[C@H](O[C@H]2[C@H](O)[C@@H](O[C@H]3O[C@H](CO)[C@@H](O)[C@H](N)[C@H]3O)[C@H](N)C[C@@H]2N)[C@H](N)C[C@@H]1O [TOBRAMYCIN]	67.5%	36.9%	83.8%
O=C(O)c1cn(C2CC2)c2cc(N3CCNCC3)c(F)cc2c1=O [CIPROFLOXACIN]	42.5%	3.3%	63.3%
CO/N=C(\C(=O)N[C@@H]1C(=O)N2C(C(=O)[O-])=C(C[N+]3(C)CCCC3)CS[C@H]12)c1csc(N)n1 [CEFEPIME]	81.8%	52.5%	97.4%
